Laboratory results: PMC4332549 (ChemMedChem, 2012)
Square brackets hold non-standard residues; d marks the D form. Peptide text beside a SMILES is read from it. * marks the point of attachment. Palmitoyl = CCCCCCCCCCCCCCCC(=O)*; Ahp = NCCCCCCC(=O)O; Ahx = NCCCCCC(=O)O; Sar = CNCC(=O)O

Columns and labels:
[1] = molecular target: T1, hGAL1 (human galanin receptor GalR1) (Homo sapiens, UniProt P47211); test: Competitive binding assay, Eu-labeled galanin, time-resolved fluorescence
T1 sequence (P47211 1-349): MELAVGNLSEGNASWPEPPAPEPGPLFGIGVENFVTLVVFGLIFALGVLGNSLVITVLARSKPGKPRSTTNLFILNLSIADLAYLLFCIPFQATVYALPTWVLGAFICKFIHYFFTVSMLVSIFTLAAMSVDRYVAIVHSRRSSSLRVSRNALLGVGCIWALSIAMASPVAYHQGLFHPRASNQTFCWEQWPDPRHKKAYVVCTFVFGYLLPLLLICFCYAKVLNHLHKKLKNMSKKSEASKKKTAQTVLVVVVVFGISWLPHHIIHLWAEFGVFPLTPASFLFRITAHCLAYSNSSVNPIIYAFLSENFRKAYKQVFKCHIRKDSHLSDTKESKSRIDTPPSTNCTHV

[2] = molecular target: T2, hGAL2 (human galanin receptor GalR2) (Homo sapiens, UniProt O43603); test: as above
T2 sequence (O43603 1-387): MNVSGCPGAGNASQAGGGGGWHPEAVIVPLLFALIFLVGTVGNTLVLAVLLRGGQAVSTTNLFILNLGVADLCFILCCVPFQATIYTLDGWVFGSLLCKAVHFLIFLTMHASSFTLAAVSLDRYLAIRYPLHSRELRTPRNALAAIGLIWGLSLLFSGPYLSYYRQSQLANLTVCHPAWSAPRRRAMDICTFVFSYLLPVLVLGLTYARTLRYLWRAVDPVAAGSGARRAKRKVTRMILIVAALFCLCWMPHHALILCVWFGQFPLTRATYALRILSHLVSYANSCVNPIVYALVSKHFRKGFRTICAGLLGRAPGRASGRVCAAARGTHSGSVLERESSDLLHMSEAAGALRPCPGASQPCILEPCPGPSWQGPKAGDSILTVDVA

Rat serum stability = assay type: in vitro ADME
In short: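 Male Sprague-Dawley rat trunk-blood serum, kept at −80 °C and used within 3 months. 10 μg peptide in 1 mL pre-warmed 25% serum in 0.1 M Tris-HCl pH 7.5 at 37 °C. Sampled at 0, 30 min, 1, 2, 4 and 8 h, quenched with TCA/isopropanol at −20 °C for 20 min, then centrifuged. Intact peptide measured by reverse-phase HPLC; t1/2 fitted from ≥3 independent time-courses.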

[3] = octanol-water log D, shake-flask / HPLC; cited from earlier work

Structure (SMILES): CCCCCCCCCCCCCCCC(=O)NCCCC[C@H](NC(=O)[C@H](CCCCN)NC(=O)[C@H](CCCCN)NC(=O)[C@H](Cc1ccc(O)cc1)NC(=O)CNC(=O)[C@H](C)NC(=O)[C@H](CO)NC(=O)[C@H](CC(N)=O)NC(=O)[C@H](CC(C)C)NC(=O)[C@@H](NC(=O)[C@H](Cc1c[nH]c2ccccc12)NC(=O)CNC)[C@@H](C)O)C(=O)N[C@@H](CCCCN)C(N)=O [[des-LLGP]Gal-B2] (H-[Sar]WTLNSAGYKKK(Palmitoyl)K-NH2)
- Ki [1]: ≥ 30 µM
- Ki [2]: 27.4 µM

Structure (SMILES): CCCCCCCCCCCCCCCC(=O)NCCCC[C@H](NC(=O)[C@H](CCCCN)NC(=O)[C@H](CCCCN)NC(=O)CCCCCNC(=O)[C@H](Cc1ccc(O)cc1)NC(=O)CNC(=O)[C@H](C)NC(=O)[C@H](CO)NC(=O)[C@H](CC(N)=O)NC(=O)[C@H](CC(C)C)NC(=O)[C@@H](NC(=O)[C@H](Cc1c[nH]c2ccccc12)NC(=O)CNC)[C@@H](C)O)C(=O)N[C@@H](CCCCN)C(N)=O [L-Gal(6-Ahx)-B2] (H-[Sar]WTLNSAGY[Ahx]KKK(Palmitoyl)K-NH2)
- Ki [1]: 1.17 ± 0.3 µM

Structure (SMILES): CCCCCCCCCCCCCCCC(=O)NCCCC[C@H](NC(=O)[C@@H](CCCCN)NC(=O)[C@@H](CCCCN)NC(=O)[C@H](Cc1ccc(O)cc1)NC(=O)CNC(=O)[C@H](C)NC(=O)[C@H](CO)NC(=O)[C@H](CC(N)=O)NC(=O)[C@H](CC(C)C)NC(=O)[C@@H](NC(=O)[C@H](Cc1c[nH]c2ccccc12)NC(=O)CNC)[C@@H](C)O)C(=O)N[C@H](CCCCN)C(N)=O [D-[des-LLGP]Gal-B2] (H-[Sar]WTLNSAGY[dK][dK]K(Palmitoyl)[dK]-NH2)
- Ki [1]: ≥ 30 µM

Structure (SMILES): CCCCCCCCCCCCCCCC(=O)NCCCC[C@H](NC(=O)[C@H](CCCCN)NC(=O)[C@H](CCCCN)NC(=O)[C@@H]1CCCN1C(=O)CNC(=O)[C@H](CC(C)C)NC(=O)[C@H](CC(C)C)NC(=O)[C@H](Cc1ccc(O)cc1)NC(=O)CNC(=O)[C@H](C)NC(=O)[C@H](CO)NC(=O)[C@H](CC(N)=O)NC(=O)[C@H](CC(C)C)NC(=O)[C@@H](NC(=O)[C@H](Cc1c[nH]c2ccccc12)NC(=O)CNC)[C@@H](C)O)C(=O)N[C@@H](CCCCN)C(N)=O [Gal-B2]
- increase of t1/2 compared to Gal(1-16) (Rat serum stability; rat serum): 80 fold
- log D [3]: 1.24

Structure (SMILES): CCCCCCCCCCCCCCCC(=O)NCCCC[C@H](NC(=O)[C@@H](CCCCN)NC(=O)[C@@H](CCCCN)NC(=O)CCCCCCNC(=O)[C@H](Cc1ccc(O)cc1)NC(=O)CNC(=O)[C@H](C)NC(=O)[C@H](CO)NC(=O)[C@H](CC(N)=O)NC(=O)[C@H](CC(C)C)NC(=O)[C@@H](NC(=O)[C@H](Cc1c[nH]c2ccccc12)NC(=O)CNC)[C@@H](C)O)C(=O)N[C@H](CCCCN)C(N)=O [D-Gal(7-Ahp)-B2] (H-[Sar]WTLNSAGY[Ahp][dK][dK]K(Palmitoyl)[dK]-NH2)
- half-life at 10 µg/mL (Rat serum stability; male, Sprague-Dawley, rat, 25% rat serum, pH 7.5): > 10 h
